APOBEC3G inh – APOBEC3G (human) deaminase inhibition; recombinant A3G, ssDNA deamination FAM/TAMRA fluorescence; AID 493012; inhibition, % at 20 µM; 0.28% of 330,000 active;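 active = inhibition of at least 40% at 20 µM, with no more than 30% in the related APOBEC3A deaminase screen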;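 note: plate controls were DMSO wells with A3G for no effect and wells lacking A3G enzyme for full effect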
HCV NS3 hel inh – blocks Hepatitis C virus NS3 helicase unwinding. inhibition, % at 10.9 µM. 0.56% of 290,000 active. NS3 helicase DNA unwinding, Cy5 molecular beacon fluorescence. AID 1800;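 active = inhibition above the mean of all tested compounds plus 3 SD, set per campaign, cut at about 35% in these data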;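 note: 0% = DMSO wells and 100% = thioflavine S control wells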
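System: NS3 helicase fragment of HCV / Schedule: 1 h at 25 °C / Control set: DMSO alone as 0% and 110 µM thioflavine S as 100% / Reagent: Cy5/quencher beacon DNA duplex and ATP to start / Technique: Cy5 fluorescence / Replication: singlicate / Evaluation: % inhibition of end-to-start signal ratio versus controls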
core dimer inh – blocks dimerization of HCV core protein | 0.33% of 300,000 active | inhibition, % at 5 µM | TR-FRET GST/Flag-core106 dimerization, 1536-well | AID 1899;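 active = inhibition above the mean of all tested compounds plus 3 SD, set per screening campaign, cut at about 45% in these data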
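Assay system: Tagged HCV core106 pair (GST and Flag) | Buffer or medium: KF-containing HEPES buffer, pH 7.45, DTT, CHAPS, BSA | Also added: Eu donor and XL665 acceptor anti-tag antibodies | Dosing: One concentration, 5 µM, in 0.5% DMSO | Timing: 4 h at 22.5 °C | Technique: TR-FRET 671 and 617 nm emission | Repeats: Singlicate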
PRMT1 FP inh – PRMT1 (human) inhibition, primary screen | AID 652257 | Q99873 | 1.3% of 370,000 active | inhibition, % at 2.79 µM | recombinant PRMT1, activity-based probe fluorescence polarization;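 active = inhibition above about 21% made by adding two undisclosed values, limit read from the data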
ABHD5 PLIN5 PPI – inhibitors of human ABHD5-perilipin-5 interaction | Split G. princeps luciferase complementation, luminescence, 4 h | inhibition, % at 4 µM | 0.78% of 360,000 active | AID 602281;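 active = inhibition above the mean inhibition across every tested compound plus 3 SD, cut at about 22% in these data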;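 note: 0% = DMSO only wells and the 100% control is not disclosed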
A3A deaminase – inhibitors of human APOBEC3A DNA deaminase | recombinant A3A, FAM/TAMRA ssDNA deamination fluorescence | P31941 | inhibition, % at 20 µM | 0.41% of 330,000 active;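 active = at least 40% inhibition at 20 µM here, with at most 30% in a related deaminase screen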;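 note: plate controls were A3A with DMSO for no effect and wells lacking A3A enzyme for full effect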
Target sequence (P31941 whole entry, looked up): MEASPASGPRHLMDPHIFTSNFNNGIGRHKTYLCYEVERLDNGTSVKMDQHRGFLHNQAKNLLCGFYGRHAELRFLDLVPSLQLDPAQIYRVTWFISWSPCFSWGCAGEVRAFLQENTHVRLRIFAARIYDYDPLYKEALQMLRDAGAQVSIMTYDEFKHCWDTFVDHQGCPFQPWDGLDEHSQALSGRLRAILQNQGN
PRMT1 confirm – confirmation of human PRMT1 inhibitors; shares compounds with PRMT1 FP inh; recombinant His-PRMT1, activity-based probe fluorescence polarization; inhibition, % at 2.79 µM; 42% of 3,300 active; AID 687036;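 active = mean inhibition across replicates above the hit cutoff derived for the earlier primary screen, cut at about 22% in these data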
The depositor's hits bear a star; nt = not tested or not shown. Compounds with a hit are over-represented: about 2.9% of the library has one in this group of screens.

SMILES | APOBEC3G inh | HCV NS3 hel inh | core dimer inh | PRMT1 FP inh | ABHD5 PLIN5 PPI | A3A deaminase | PRMT1 confirm
COc1ccc2c(c1)CSC(c1ccccc1)C2=O (centres undefined) | nt | nt | nt | 53* | -13 | nt | 30*
Brc1ccc(-c2csc3[n+]2CCCCC3)cc1 | -2 | -11 | -5 | 28* | -2 | 7 | 1
C=CCc1c(O)nc(SCC(=O)c2ccccc2)[nH]c1=O | -6 | 0 | 3 | 46* | -8 | 0 | 57*
CSCCC(C(=O)NC(C)(C)C)n1c(-c2ccc(C)cc2)nc2ccccc21 (centres undefined) | nt | nt | nt | -1 | 3 | nt | nt
CC(=O)NC1C(=O)N=C(SCC(=O)Nc2ccc(C(F)(F)F)cc2Cl)NC1=O (centres undefined) | -10 | -6 | 2 | 38* | -7 | -2 | 19
Cc1cc(C(=O)Nc2ccccc2C)c2ccccc2n1 | 2 | 11 | -12 | -1 | -8 | -5 | nt
N#CC1=C(N)SC(N)=C(C#N)C1C1CC=CCC1 (centres undefined) | -7 | 4 | 3 | 10 | -3 | -1 | nt
CCc1ccc(-c2cc(C(=O)O)c3ccccc3n2)s1 | -3 | 19 | nt | 16 | -5 | 3 | nt
O=C(O)c1ccc(C(=O)c2cc([N+](=O)[O-])cc([N+](=O)[O-])c2)cc1 | nt | nt | nt | 4 | 1 | nt | nt
Cc1ccc(N2C(=O)C3C4C=CC(CNC(=S)N5CCN(c6ccccc6)CC5)(O4)C3C2=O)cc1 (centres undefined) | 22 | -4 | 2 | 43* | 2 | -9 | 44*
CC1OC2CC(=O)OC2C2=C1C(=O)c1c(O)cccc1C2=O (centres undefined) | nt | nt | nt | 90* | 101* | nt | 73*
Cc1cc(Sc2nnc(/N=C/N(C)C)s2)c2ccccc2n1 | 6 | 1 | -1 | 2 | 18 | 7 | nt
Cc1ccccc1S(=O)(=O)N1CCCc2nc(C)c(C)cc21 | nt | nt | nt | 2 | nt | nt | nt
NC1=NC(=O)CC(C(=O)NCc2ccccc2)S1 (centres undefined) | -1 | -7 | -3 | 36* | -1 | -1 | 10
S=c1[nH]nc(-c2cc(-c3ccco3)[nH]n2)n1-c1ccccc1 | 20 | 18 | 0 | 5 | -3 | -3 | nt
CSC1=NSC2=NC(=O)/C(=C\c3coc4ccccc4c3=O)C(=N)N12 | nt | 20 | 6 | 31* | -9 | nt | 72*
Cc1ccc(NC(=O)CSc2ncc3ccccn23)cc1C | -6 | -12 | -1 | 28* | -3 | -2 | 19
COc1ccc(C(=O)NCc2nnc(SCC(=O)c3ccccc3)o2)cc1 | -4 | -1 | -9 | -6 | -7 | -2 | nt
O=C(O)/C=C/C(=O)Nc1ccc(OC(F)(F)F)cc1Br | -7 | 17 | -2 | 50* | 4 | -3 | 5
Cc1ccccc1NC(=O)CSC(N)=O | -6 | 10 | 2 | 75* | -39 | -2 | 90*
Cc1ccc(/C=C/C(=O)c2ccc(C)cc2)cc1 | -6 | 1 | 0 | -1 | 8 | 1 | nt
CCOC(=O)C1CSc2[nH]c(=O)sc2C1c1ccccc1 (centres undefined) | -2 | 2 | 3 | 31* | -10 | 0 | -2
CCCC[C@H](C(=O)N(CC)c1ccccc1)[C@@H](O)c1ccc(Cl)cc1 | nt | nt | nt | 0 | nt | nt | nt
COc1ccc(CCNC(=O)C(=O)NCC2OCCN2S(=O)(=O)c2ccc(OC)cc2)cc1 (centres undefined) | -3 | -1 | -10 | 30* | 2 | -2 | 0
Cc1cccc(N2C(=O)C=CC2=O)c1 | nt | nt | nt | 71* | 6 | nt | 88*
O=C1CC(Sc2nnnn2C2CCCCC2)C(=O)N1c1ccccc1 (centres undefined) | -3 | 4 | -7 | 75* | 15 | -5 | 73*
COc1ccc(N2CC(C(=O)Nc3nc4ccc(S(C)(=O)=O)cc4s3)CC2=O)cc1 (centres undefined) | 8 | 30 | 35 | 7 | -5 | 4 | nt
N#Cc1ccc(NC(=O)Cn2c3[n+](c4ccc(C(F)(F)F)cc42)CCCCC3)cc1 | 49 | -12 | 1 | 6 | 10 | 53 | nt
O=C1CC(NCC2CCCO2)C(=O)N1c1ccc(Cl)cc1 (centres undefined) | -4 | 18 | -8 | 1 | 5 | -3 | nt
COc1cccc(N2C(=O)CC(N3CCC(C(N)=O)(N4CCCCC4)CC3)C2=O)c1 (centres undefined) | 2 | -3 | -5 | 54* | 5 | 2 | 2
